Key:
HT-29 = experiment: Cytotoxicity against human HT29 cells by MTT assay; type: functional, cell-based
Summary of the method: (§1)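 Cells grown in DMEM with 10% FBS and antibiotics at 37 °C, 5% CO2, seeded ~5000/well; compound in DMSO added after 24 h, 72 h exposure. MTT (1 mg/mL final, serum- and phenol-red-free DMEM) 4 h, formazan dissolved in 2-propanol, OD 550 nm (ref 690 nm). IC50 = concentration halving OD vs untreated; mean of three independent experiments with SD; doxorubicin positive control.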

HT-1080 [1] = experiment: Cell cycle arrest in human HT1080 cells by accumulation at S phase at 5 uM after 36 hrs; type: functional
Summary of the method: (§2)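 HT-1080 fibrosarcoma cells exposed 36 h, then trypsinized, PBS-washed, fixed in 50% ethanol and stained with propidium iodide containing RNase; DNA content measured by flow cytometry and cell-cycle phase distribution (G0/G1, S, G2/M) determined from DNA histograms.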

HT-1080 [2] = experiment: Cell cycle arrest in human HT1080 cells by accumulation at G2/M phase at 5 uM after 36 hrs; type: functional; summary of the method: as §2
HT-1080 [3] = experiment: Cytotoxicity against human HT1080 cells by MTT assay; type: functional, cell-based; summary of the method: as §1
HT-1080 [4] = experiment: Cell cycle arrest in human HT1080 cells by accumulation at G0/G1 phase at 5 uM after 36 hrs; type: functional; summary of the method: as §2
HT-1080 [5] = experiment: Induction of apoptosis in human HT1080 cells by flow cytometer; type: functional
Summary of the method: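 HT-1080 cells incubated 36 h, ethanol-fixed (50%) and stained with RNase-containing propidium iodide; apoptosis estimated by flow cytometry as sub-diploid peak in DNA-content histogram, expressed as percentage of total events collected.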

MDA-MB-231 = experiment: Cytotoxicity against human MDA-MB-231 cells by MTT assay; type: functional, cell-based; summary of the method: as §1
HT-1080 [6] = experiment: Inhibition of tubulin polymerization in human HT1080 cells after 36 hrs by Western analysis; type: functional, cell-based
Summary of the method: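 Cells lysed in 20 mM Tris-HCl pH 6.8, 1 mM MgCl2, 2 mM EGTA, 0.5% NP-40 with protease/phosphatase inhibitors; spun 13,000 × g 10 min to separate soluble from polymerized tubulin pellet; fractions run on 10% SDS-PAGE, anti-α-tubulin Western blot.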

Nn1c(-c2ccccc2)nc2c(-c3ccc(Cl)cc3)nc3ccc(Cl)cc3c2c1=O
IC50 (HT-29): 4.68 µM | Activity (HT-1080 [1]): 26.86% | Activity (HT-1080 [2]): 22.46% | IC50 (HT-1080 [3]): 2.9 µM | Activity (HT-1080 [4]): 50.68% | Activity (HT-1080 [5]): 2.21% | IC50 (MDA-MB-231): 15.8 µM

Cc1nc2c(-c3ccc(Cl)cc3)nc3ccccc3c2c(=O)n1N
IC50 (HT-29): > 100 µM | IC50 (HT-1080 [3]): > 100 µM | IC50 (MDA-MB-231): > 100 µM

Cc1nc2c(-c3ccc(Br)cc3)nc3ccccc3c2c(=O)n1N
IC50 (HT-29): 77.8 µM | IC50 (HT-1080 [3]): 44.8 µM | IC50 (MDA-MB-231): > 100 µM

Nn1c(-c2ccc(Cl)cc2)nc2c(-c3ccc(Br)cc3)nc3ccc(Cl)cc3c2c1=O
IC50 (HT-29): 2.82 µM | Activity (HT-1080 [1]): 22.48% | Activity (HT-1080 [2]): 27.75% | IC50 (HT-1080 [3]): 1.84 µM | Activity (HT-1080 [4]): 49.76% | Activity (HT-1080 [5]): 9.14% | IC50 (MDA-MB-231): 2.89 µM

Nn1c(-c2ccccc2)nc2c(-c3ccc(Br)cc3)nc3ccccc3c2c1=O
IC50 (HT-29): 89.9 µM | IC50 (HT-1080 [3]): 47.4 µM | IC50 (MDA-MB-231): > 100 µM

Nn1c(-c2ccc(Cl)cc2)nc2c(-c3ccc(Br)cc3)nc3ccccc3c2c1=O
IC50 (HT-29): 23.2 µM | IC50 (HT-1080 [3]): 10.8 µM | IC50 (MDA-MB-231): 34.2 µM

Cc1nc2c(-c3ccc(Cl)cc3)nc3ccc(Cl)cc3c2c(=O)n1N
IC50 (HT-29): 52 µM | IC50 (HT-1080 [3]): 34.3 µM | IC50 (MDA-MB-231): > 100 µM

Nn1c(-c2ccccc2)nc2c(-c3ccc(Br)cc3)nc3ccc(Cl)cc3c2c1=O
IC50 (HT-29): 2.14 µM | Activity (HT-1080 [1]): 28% | Activity (HT-1080 [2]): 26.22% | IC50 (HT-1080 [3]): 1.48 µM | Activity (HT-1080 [4]): 45.78% | Activity (HT-1080 [5]): 5.51% | IC50 (MDA-MB-231): 13.7 µM

Nn1c(-c2ccccc2)nc2c(-c3ccc(Cl)cc3)nc3ccccc3c2c1=O
IC50 (HT-29): > 100 µM | IC50 (HT-1080 [3]): 23 µM | IC50 (MDA-MB-231): > 100 µM

Nn1c(-c2ccc(Cl)cc2)nc2c(-c3ccc(Cl)cc3)nc3ccccc3c2c1=O
IC50 (HT-29): 18.1 µM | IC50 (HT-1080 [3]): 6.84 µM | IC50 (MDA-MB-231): 55.3 µM

COc1cccc2c1C(=O)c1c(O)c3c(c(O)c1C2=O)C[C@@](O)(C(=O)CO)C[C@@H]3O[C@H]1C[C@H](N)[C@H](O)[C@H](C)O1 [DOXORUBICIN]
IC50 (HT-29): 0.35 µM | IC50 (HT-1080 [3]): 0.022 µM | IC50 (MDA-MB-231): 0.03 µM

Nn1c(-c2ccc(Cl)cc2)nc2c(-c3ccc(Cl)cc3)nc3ccc(Cl)cc3c2c1=O
IC50 (HT-29): 1.97 µM | Activity (HT-1080 [1]): 11.26% | Activity (HT-1080 [6]): Dose-dependent effect | Activity (HT-1080 [2]): 31.49% | IC50 (HT-1080 [3]): 1.23 µM | Activity (HT-1080 [4]): 57.25% | Activity (HT-1080 [5]): 7.62% | IC50 (MDA-MB-231): 1.82 µM
